PAD4 FP inh: blocks human protein arginine deiminase 4; recombinant PAD4, RCA probe fluorescence polarization; Q9UM07; inhibition, % at 6.36 µM; 330,000 tested, 0.41% active;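 active means percent inhibition above a cutoff equal to the mean of all tested compounds plus 3 SD, cut at about 15% in these data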;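 further: 0% = PAD4 with RCA probe and DMSO and 100% = probe without PAD4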
Apaf1 inhib: blocks human Apaf-1 apoptosome activity; inhibition, % at 20 µM; AID 489030; reconstituted apoptosome caspase-3 activity, DEVD-Rh110 fluorescence; 330,000 tested, 0.71% active; O14727; active means inhibition of at least 40% at 20 µM;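 further: plate controls were DMSO wells for no effect and DEVD-CHO caspase inhibitor wells for full effect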
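Material: reconstituted apoptosome with Apaf-1, cytochrome c, caspase-9, procaspase-3, dATP; medium: pH 7.5 Hepes buffer with CHAPS, BSA, DTT; also added: cytochrome c and DEVD-Rh110 substrate; timing: 30 min plus 50 min, RT; signal: Rh110 fluorescence intensity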
Fh CTSL1 inh: counter-screen for PFM18AAP inhibitors: inhibitors of F. hepatica cathepsin L1; inhibition, % at 5.96 µM; recombinant F. hepatica cathepsin L1, Z-Leu-Arg-MCA fluorescence; 300,000 tested, 0.49% active;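 active means inhibition above the mean of all tested compounds plus 3 SD, set per screening campaign, cut at about 17% in these data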;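 further: 0% = plate median of test compound wells and 100% = 1 µM Z-Phe-Ala-diazomethylketone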
TDP2 absorb: blocks human TDP2 phosphodiesterase activity; O95551; recombinant TDP2, T5PNP hydrolysis, p-nitrophenol absorbance 415 nm; inhibition, % at 12.8 µM; 370,000 tested, 0.34% active; AID 720702;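 active means inhibition above the mean of all tested compounds plus 3 SD, set per campaign, cut at about 25% in these data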;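 further: 0% = DMSO with enzyme and 100% = buffer with substrate but no TDP2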
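System – recombinant human TDP2 · Amount – 120 nM TDP2 per well · Buffer or medium – Mg2+-containing Tris-HCl buffer, pH 7.5 · Reagent – T5PNP substrate, 5 mM · Dosing – 12.8 µM single point, 1% DMSO · Incubation – 2 h at 37 °C · Measured by – epi absorbance · Read-out basis – percent inhibition · Benchmarks – high control without enzyme, low control DMSO plus TDP2 · Repeats – singlicate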
GSTO1 counter: blocks human GSTO1 in RBBP9 counter-screen; 300,000 tested, 1.1% active; AID 1974; inhibition, % at 5.96 µM; recombinant GSTO1, activity-based probe fluorescence polarization; P78417;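 active means inhibition above the campaign mean inhibition plus 3 SD, cut at about 35% in these data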;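 further: 0% = GSTO1-1 with DMSO and 100% = wells lacking GSTO1-1 enzyme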
Target sequence (P78417 whole entry, looked up): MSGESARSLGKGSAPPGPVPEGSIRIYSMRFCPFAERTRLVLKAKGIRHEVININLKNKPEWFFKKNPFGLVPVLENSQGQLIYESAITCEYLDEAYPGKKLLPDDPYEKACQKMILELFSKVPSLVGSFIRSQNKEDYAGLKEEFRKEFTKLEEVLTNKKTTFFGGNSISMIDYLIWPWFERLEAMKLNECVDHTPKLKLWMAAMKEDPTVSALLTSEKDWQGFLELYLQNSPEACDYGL
PAD4 confirm: confirmation of human PAD4 inhibitors; recombinant PAD4, RCA probe fluorescence polarization; shares compounds with PAD4 FP inh; inhibition, % at 6.36 µM; 1,200 tested, 28% active;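 active means mean inhibition across replicates above the hit cutoff set by the earlier primary screen, cut at about 15% in these data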;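 further: inhibitors block active-site labeling by the probe so polarization falls; 0% = PAD4 with probe and DMSO and 100% = probe without PAD4 enzyme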
Apaf-1 inh conf: confirmation of Apaf-1 inhibitors | shares compounds with Apaf1 inhib | reconstituted apoptosome, caspase-3 DEVD-Rh110 fluorescence | inhibition, % at 20 µM | 1,800 tested, 25% active | AID 504614;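 active means mean inhibition of at least 40% at 20 µM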;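 further: plate controls were DMSO wells for no effect and DEVD-CHO caspase inhibitor control wells for full effect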
Rh110 quench: Rh110 signal interference in Apaf-1 inhibitor counter-screen; 1,800 tested, under 10 active; shares compounds with Apaf1 inhib; Rh110 fluorescence interference, quenched caspase reaction; activation (fluorescence interference), % at 20 µM;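 active means signal rise of 40% or more at 20 µM, treated as a fluorescence artifact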
Apaf1 inh interf: counter-screen for Apaf-1 inhibitors: fluorescence interference, dose response; shares compounds with Apaf1 inhib; fluorescence interference counterscreen, Apaf-1 assay format; IC50, µM; 460 tested, under 10 active; call rule not given here
TDP2 inh conf: human TDP2 inhibition, confirmation. shares compounds with TDP2 absorb. recombinant human TDP2, absorbance read-out. inhibition, % at 12.8 µM. 1,100 tested, 22% active; in the data active means inhibition above about 25%;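 further: 0% = vehicle with enzyme and 100% = no enzyme buffer only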
An asterisk follows results filed as active; . = no result given. Most compounds without a hit are left out; they make up all but 1.8% or so of the library.

SMILES | PAD4 FP inh | Apaf1 inhib | Fh CTSL1 inh | TDP2 absorb | GSTO1 counter | PAD4 confirm | Apaf-1 inh conf | Rh110 quench | others
CCC[C@H]1[C@@H](N(C)CC2CCCCC2)CC[C@@]23CCCN2C(=O)CCC[C@@H]13 | . | . | . | 2 | . | . | . | .
CCc1ccccc1CNC(=O)C1CCC(CNS(=O)(=O)c2cccc3cccnc23)CC1 (stereo not given) | . | . | . | -5 | . | . | . | .
CC1=NN(c2ccc(C)cc2C)C(=O)C1C(c1cccc(O)c1)C1C(=O)N(c2ccc(C)cc2C)N=C1C (stereo not given) | 40* | 85* | 2 | 71* | 55* | -1 | 27 | -2
CCc1nnc(N/N=C/c2ccccc2F)n1N | 43* | -3 | 1 | 66* | 12 | 5 | . | . | TDP2 inh conf=4
OCCNC(=S)Nc1ccc2nsnc2c1 | 28* | 97* | 112* | -6 | 85* | 6 | 13 | 4
CCc1nnc(N/N=C/c2ccccc2Cl)n1N | 36* | -24 | -1 | 61* | 25 | 1 | . | . | TDP2 inh conf=-2
CCCCn1[nH]c(-c2ccccc2)cc1=O | 45* | 26 | -2 | 47* | 57* | -5 | . | . | TDP2 inh conf=10
C#CCOCCOCCOCCNc1nc(N2CCN(C(=O)CCCCCCCCCCNC(=O)[C@@H](CCC(=O)O)n3cc(CCCCCN)nn3)CC2)nc(N2CCN(C(=O)CCCCCCCCCCNC(=O)[C@@H](CCC(=O)O)n3cc(CCCCCN)nn3)CC2)n1 | 4 | 36 | 4 | -1 | 0 | . | . | .
Cc1ccc(C(C[N+](=O)[O-])c2c(C)[nH]n(-c3ccccc3)c2=O)cc1 (stereo not given) | 17* | 93* | 31* | 34* | 76* | -4 | 44* | 1 | Apaf1 inh interf=>100;TDP2 inh conf=32*
O=C(NCCN1CCOCC1)c1cc(-c2ccccc2)nc2ccccc12 | . | . | . | -12 | . | . | . | .
Cc1ccc(S(=O)(=O)NC(=O)Nc2ccc(N(C)C)cc2)cc1 | 28* | 57* | 5 | 11 | 87* | 5 | 23 | 2
O=C(CSc1nnc(C2COc3ccccc3O2)o1)N1CCCC1 (stereo not given) | 0 | -2 | -5 | -6 | 9 | . | . | .
COC(=O)c1ccccc1-c1ccc(C(c2c(C)[nH][nH]c2=O)c2c(C)[nH][nH]c2=O)o1 | 54* | 79* | 4 | 78* | 65* | 13 | 30 | 6 | TDP2 inh conf=36*
CCOC(=O)[C@@]12CCC3=C1N(CCC3)C(=O)[C@H](CC(=O)N1CCCC1)C2 | . | . | . | -2 | . | . | . | .
O=C(c1ccc(Cl)c(S(=O)(=O)N2CCCCC2)c1)N1CCN(c2ccccc2)CC1 | -1 | 17 | 0 | -8 | 6 | . | . | .
CCN(c1ccccc1)c1cc2ccccc2c(=O)[nH]1 | 16* | 96* | 51* | 28* | 29 | -2 | 59* | 5 | Apaf1 inh interf=>100;TDP2 inh conf=76*
Cc1ccc(S(=O)(=O)NC[C@H]2CN(S(=O)(=O)c3ccc(C)cc3)[C@@H](Cc3ccccc3)CO2)cc1 | . | . | . | -6 | . | . | . | .
O=C1C2CC=C(Cl)CC2C(=O)N1CCc1c[nH]c2ccccc12 (stereo not given) | 0 | -11 | 5 | 3 | 6 | . | . | .
COc1ccc(OC)c(S(=O)(=O)Oc2ccc(N)c3ccccc23)c1 | 21* | 69* | -5 | 33* | 35* | -10 | 38 | 3 | TDP2 inh conf=0
Fc1ccccc1/C=N/Nc1ncnc2ccccc12 | -2 | -2 | 5 | -11 | 4 | . | . | .
COc1cccc(/C=N/Nc2nnc(C)n2N)c1OCc1ccccc1Cl | 22* | 2 | -2 | 54* | 25 | 8 | . | . | TDP2 inh conf=-4
CCn1c(COc2ccc(=O)n(-c3ccccc3)n2)nnc1SCc1cccc(OC)c1 | -5 | 2 | 3 | 8 | 0 | . | . | .
CN(C)CCCNc1cc(O)c2ncccc2c1 | 16* | 77* | . | 14 | . | -10 | 55* | 3 | Apaf1 inh interf=>100
COc1ccc2noc3c2c1C(=O)c1ccccc1-3 | 143* | 78* | 5 | 38* | 20 | 144* | 44* | -58 | Apaf1 inh interf=59*;TDP2 inh conf=30*
CCOC(=O)N1CCC(N2C(=O)c3ccccc3C2Nc2cc(C)cc(C)c2)CC1 (stereo not given) | 1 | 11 | 6 | -21 | -3 | . | . | .

Source: PubChem BioAssay
